Rows were chosen to be rich in hits. Some 2.6% of all compounds tested hit in one or more screens of this group.
Apaf-1 inh: human Apaf-1 inhibition | reconstituted apoptosome caspase-3 activity, DEVD-Rh110 fluorescence | inhibition, % at 20 µM | hit rate 0.71% among 330,000 | AID 489030; active = inhibition of at least 40% at 20 µM;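 note: plate controls were DMSO wells for no effect and DEVD-CHO caspase inhibitor wells for full effect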
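System – cell-free apoptosome with Apaf-1, procaspase-3 and caspase-9 · Buffer or medium – pH 7.5 Hepes buffer with CHAPS, BSA, DTT · Also added – cytochrome c with DEVD-Rh110 · Times – 30 min compound preincubation, 50 min activation, room temperature · Technique – Rh110 fluorescence intensity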
PAD4 FP inh: PAD4 (human) enzyme inhibition. inhibition, % at 6.36 µM. hit rate 0.41% among 330,000. Q9UM07. recombinant PAD4, RCA probe fluorescence polarization;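 active = percent inhibition above a cutoff equal to the mean of all tested compounds plus 3 SD, cut at about 15% in these data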;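 note: 0% = PAD4 with RCA probe and DMSO and 100% = probe without PAD4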
TDP2 absorb: TDP2 (human) inhibition, absorbance primary screen; recombinant TDP2, T5PNP hydrolysis, p-nitrophenol absorbance 415 nm; O95551; hit rate 0.34% among 370,000; AID 720702; inhibition, % at 12.8 µM;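 active = inhibition above the mean of all tested compounds plus 3 SD, set per campaign, cut at about 25% in these data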;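 note: 0% = DMSO with enzyme and 100% = buffer with substrate but no TDP2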
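Evaluation: % inhibition relative to enzyme-containing and enzyme-free wells. Material: recombinant human TDP2. Benchmarks: enzyme-free and DMSO wells. Timing: enzyme reaction with compound for 2 h at 37 °C. Compound dosing: 12.8 µM only. Measured by: p-Nitrophenol epi absorbance. Reagent: T5PNP substrate at 5 mM, a TopII-DNA adduct mimic. Replication: single well per compound.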
PRMT1 inh: inhibitors of human PRMT1 | recombinant PRMT1, activity-based probe fluorescence polarization | inhibition, % at 2.79 µM | hit rate 1.3% among 370,000;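 active = inhibition above about 21% made by adding two undisclosed values, limit read from the data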
GSTO1 counter: blocks human GSTO1 in RBBP9 counter-screen | AID 1974 | hit rate 1.1% among 300,000 | P78417 | recombinant GSTO1, activity-based probe fluorescence polarization | inhibition, % at 5.96 µM;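 active = inhibition above the campaign mean inhibition plus 3 SD, cut at about 35% in these data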;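 note: 0% = GSTO1-1 with DMSO and 100% = wells lacking GSTO1-1 enzyme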
Target sequence (P78417 whole entry, looked up): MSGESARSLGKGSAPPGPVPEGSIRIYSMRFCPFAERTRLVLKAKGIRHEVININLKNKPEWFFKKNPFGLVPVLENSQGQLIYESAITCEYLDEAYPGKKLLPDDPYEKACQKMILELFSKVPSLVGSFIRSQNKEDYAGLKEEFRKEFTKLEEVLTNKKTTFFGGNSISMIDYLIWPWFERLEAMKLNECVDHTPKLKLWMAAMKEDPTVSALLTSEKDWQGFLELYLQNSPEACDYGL
PRMT1 confirm: PRMT1 (human) inhibition, FP confirmation; shares compounds with PRMT1 inh; recombinant His-PRMT1, activity-based probe fluorescence polarization; inhibition, % at 2.79 µM; hit rate 42% among 3,300;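 active = mean inhibition across replicates above the hit cutoff derived for the earlier primary screen, cut at about 22% in these data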
An asterisk follows results filed as active; . = not tested or not shown.

SMILES	Apaf-1 inh	PAD4 FP inh	TDP2 absorb	PRMT1 inh	GSTO1 counter	PRMT1 confirm
O=C(CSc1nccc(=O)[nH]1)Nc1cccc(S(=O)(=O)N2CCOCC2)c1	0	3	-6	45*	-3	32*
CCCCN(C)CCC(=O)Nc1ccc2c(c1)CCC2	-2	-5	7	0	-2	.
Cn1c2c(c(=O)n(C)c1=O)C(c1ccc(F)cc1)C(C#N)=C(N)O2 (centres undefined)	3	-4	6	17	6	.
O=C(CSc1nnc(COc2ccccc2)n1Cc1ccco1)NCc1ccco1	6	-4	-11	29*	-1	13
COc1ccc(CCN2C(=O)CC(NCCc3ccc(S(N)(=O)=O)cc3)C2=O)cc1OC (centres undefined)	1	1	-4	42*	1	1
CN1CCN(c2ccc(-c3csc(N4CCC(C(N)=O)CC4)n3)cc2)CC1	.	.	2	-5	.	.
C=CCn1c(SCC(=O)Nc2ccc(Br)cc2)nc(O)c(CC)c1=O	11	3	3	53*	9	16
CC(C)Cn1c(N)c(C(=O)CSc2n[nH]c(N)n2)c(=O)n(C)c1=O	-3	6	3	-3	.	.
CC(=O)c1ccc(-n2c(CCC(=O)O)ccc2-c2cccs2)cc1	-14	-3	-5	63*	0	3
Cc1ccc(N(Cc2cc3ccc(C)cc3[nH]c2=O)C(=O)c2ccco2)cc1	3	1	-5	1	-1	.
Cc1ccccc1CN1CCCCC(NC(=O)c2cccc([N+](=O)[O-])c2)C1=O (centres undefined)	.	.	9	-2	.	.
O=C(NCc1ccco1)c1cc2nc(-c3cccs3)cc(C(F)(F)F)n2n1	-5	-1	-11	34*	1	2
COc1cccc2sc(N(CCCN(C)C)C(=O)c3ccc(S(=O)(=O)N4CCCc5ccccc54)cc3)nc12	19	2	2	4	0	.
CCCSc1nnc(NC(=O)CSc2sc3c(O)cc(=O)[nH]c3c2C#N)s1	14	-9	14	34*	-14	15
Cc1cc([N+](=O)[O-])ccc1NC(=S)NC1CCCC1	6	-3	12	3	1	.
COc1ccccc1C1C(C(C)=O)=C(C)N=c2s/c(=C\c3cc(OC)c(OC)c(OC)c3)c(=O)n21 (centres undefined)	12	-1	-7	1	-8	.
CN1C(=O)C[C@@](C#N)(C(=O)Nc2nc3ccc(F)cc3s2)[C@H]1c1ccccc1	.	.	2	-1	.	.
Cn1c(NCCc2ccccc2)cc(=O)n(C)c1=O	-5	0	5	1	-2	.
Cc1ccc(SC2=C(N(C)C)C(=O)c3ccccc3C2=O)cc1	.	.	2	52*	.	49*
Cc1ccc(S(=O)(=O)N2C3CCCCC3O[C@H]2CC(=O)c2cccs2)cc1 (some centres undefined)	.	.	2	4	.	.
COC(=O)C1CN(C2CC2)CCS(=O)(=O)N1Cc1cn(Cc2ccc(OC)cc2)nn1 (centres undefined)	.	.	-4	-1	.	.
N#CCc1c(C#N)c(N)nc(N2CCN(C=O)CC2)c1C#N	-4	-10	13	35*	-7	-3
COc1cc2oc(=O)ccc2cc1[C@@H](O)[C@@H]1OC(C)(C)OC1(C)C	-1	-3	-9	2	.	.
CC(=O)N1CCN(c2nc(N)c(C#N)c(CC#N)c2C#N)CC1	-21	-7	3	29*	-9	-7
COc1ccccc1C=NNC(=O)c1ccncc1	.	.	-6	-2	.	.
O=C(CSC(=O)c1ccccc1)Nc1ccccc1F	7	10	10	29*	.	26*
Cc1ccc(C(=O)CCS(=O)(=O)c2ccc(F)cc2)cc1	15	11	8	29*	-3	26*
Cc1ccc(Nc2ccc(N)cc2S(=O)(=O)O)cc1	5	-1	1	33*	23	9
